From ChEMBL document CHEMBL2311435, “Development of 18F-labeled picolinamide probes for PET imaging of malignant melanoma” (J Med Chem, 2013)

What was measured:
Settings in all cases: in vivo
[1] = test system: Mus musculus; assay: Biodistribution in eye of C57BL/6 mouse xenografted with mouse B16F10 cells at 3.7 MBq, iv after 2 hrs by gamma-scintillation counting analysis; assay type: ADME, organism-based, B16-F10
Procedure, shortened: (§1)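 1.0 × 10^6 B16F10 cells in PBS injected subcutaneously into the right shoulder of C57BL/6 mice, grown to 0.5 cm (~10 day). Tail-vein injection of about 3.7 MBq (100 μCi) 18F probe in PBS (0.1 M, pH 7.4). Killed at 1.0 or 2.0 h p.i. (n = 4 per group). Tissues excised, weighed and gamma-counted; uptake expressed as %ID/g, mean ± SD.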

[2] = test system: Zone of skin; assay: Biodistribution in skin of C57BL/6 mouse xenografted with mouse B16F10 cells at 3.7 MBq, iv after 2 hrs by gamma-scintillation counting analysis; assay type: ADME, organism-based, B16-F10; procedure, shortened: as §1
[3] = test system: Brain; assay: Biodistribution in brain of C57BL/6 mouse xenografted with mouse B16F10 cells at 3.7 MBq, iv after 2 hrs by gamma-scintillation counting analysis; assay type: ADME, organism-based, B16-F10; procedure, shortened: as §1
[4] = test system: Zone of skin; assay: Biodistribution in skin of C57BL/6 mouse xenografted with mouse B16F10 cells at 3.7 MBq, iv after 1 hr by gamma-scintillation counting analysis; assay type: ADME, organism-based, B16-F10; procedure, shortened: as §1
[5] = test system: Pancreas; assay: Biodistribution in pancreas of C57BL/6 mouse xenografted with mouse B16F10 cells at 3.7 MBq, iv after 2 hrs by gamma-scintillation counting analysis; assay type: ADME, organism-based, B16-F10; procedure, shortened: as §1
[6] = test system: Mus musculus; assay: Biodistribution in lungs of C57BL/6 mouse xenografted with mouse B16F10 cells at 3.7 MBq, iv after 1 hr by gamma-scintillation counting analysis; assay type: ADME, organism-based, Lung, B16-F10; procedure, shortened: as §1
[7] = test system: Spleen; assay: Biodistribution in spleen of C57BL/6 mouse xenografted with mouse B16F10 cells at 3.7 MBq, iv after 1 hr by gamma-scintillation counting analysis; assay type: ADME, organism-based, B16-F10; procedure, shortened: as §1
[8] = Drug uptake in tumor of C57BL/6 mouse xenografted with mouse B16F10 cells at 3.7 MBq, iv after 0.5 hrs by PET imaging analysis; assay type: ADME, organism-based, Neoplasm, B16-F10
Procedure, shortened: (§2)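 Static small-animal PET at 0.5, 1 and 2 h after tail-vein injection of ~3.7 MBq (100 μCi) into B16F10-bearing C57BL/6 mice (n = 4 per probe). Isoflurane anesthesia, 5% induction and 2% maintenance in O2. Decay-corrected images. ROI-derived %ID/g assumes 1 g/ml density, without attenuation correction. Mean ± SD.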

[9] = test system: Nucleic Acid; assay: Ratio of drug uptake in tumor to muscle of C57BL/6 mouse xenografted with mouse B16F10 cells at 3.7 MBq, iv after 1 hr by gamma-scintillation counting analysis; assay type: ADME, organism-based, B16-F10
Procedure, shortened: (§3)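 Same subcutaneous B16F10 model and tail-vein dose of about 3.7 MBq (100 μCi), n = 4 per group. Dissection at 1 or 2 h p.i. Gamma-counter %ID/g of tumor divided by that of blood, lung, liver or muscle, given as mean ± SD.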

[10] = test system: Kidney; assay: Biodistribution in kidney of C57BL/6 mouse xenografted with mouse B16F10 cells at 3.7 MBq, iv after 2 hrs by gamma-scintillation counting analysis; assay type: ADME, organism-based, B16-F10; procedure, shortened: as §1
[11] = test system: Mus musculus; assay: Biodistribution in lungs of C57BL/6 mouse xenografted with mouse B16F10 cells at 3.7 MBq, iv after 2 hrs by gamma-scintillation counting analysis; assay type: ADME, organism-based, Lung, B16-F10; procedure, shortened: as §1
[12] = test system: Bone; assay: Biodistribution in bone of C57BL/6 mouse xenografted with mouse B16F10 cells at 3.7 MBq, iv after 1 hr by gamma-scintillation counting analysis; assay type: ADME, organism-based, Bone element, B16-F10; procedure, shortened: as §1
[13] = test system: Nucleic Acid; assay: Ratio of drug uptake in tumor to lungs of C57BL/6 mouse xenografted with mouse B16F10 cells at 3.7 MBq, iv after 2 hrs by gamma-scintillation counting analysis; assay type: ADME, organism-based, B16-F10; procedure, shortened: as §3
[14] = test system: Blood; assay: Biodistribution in blood of C57BL/6 mouse xenografted with mouse B16F10 cells at 3.7 MBq, iv after 2 hrs by gamma-scintillation counting analysis; assay type: ADME, organism-based, B16-F10; procedure, shortened: as §1
[15] = Drug uptake in tumor of C57BL/6 mouse xenografted with mouse B16F10 cells at 3.7 MBq, iv after 2 hrs by PET imaging analysis; assay type: ADME, organism-based, Neoplasm, B16-F10; procedure, shortened: as §2

`CCN(CC)CCNC(=O)c1ccc([18F])cn1` showed a Drug uptake [1] of 32.83 % ID/g, a Drug uptake [2] of 0.68 % ID/g and a Drug uptake [3] of 0.42 % ID/g. For the same compound, the Drug uptake [4] was 1.3 % ID/g, the Drug uptake [5] was 0.61 % ID/g and the Drug uptake [6] was 1.58 % ID/g. The Drug uptake [7] was 1.78 % ID/g, the Drug uptake [8] was 12.74 % ID/g and the Ratio [9] was 13.84. The Drug uptake [10] was 1.03 % ID/g, the Drug uptake [11] was 0.69 % ID/g and the Drug uptake [12] was 2.4 % ID/g. The Ratio [13] was 24.92, the Drug uptake [14] was 0.19 % ID/g and the Drug uptake [15] was 16.87 % ID/g.
